ChEMBL document CHEMBL4270636, “5'-Chloro-2,2'-dihydroxychalcone and related flavanoids as treatments for prostate cancer” (Eur J Med Chem, 2018)
Each block holds one compound with its values, some of them ahead of it. Active and inactive are the calls of the source. The rule behind the calls is not given here.

Assays:
Androgen receptor = target: T1, Androgen receptor (Homo sapiens, UniProt P10275); test: Antagonist activity at AR in human LNCAP cells assessed as reduction in DHT-induced transcriptional activation after 24 hrs by luciferase reporter gene assay; format: cell-based
T1 sequence (P10275 whole entry): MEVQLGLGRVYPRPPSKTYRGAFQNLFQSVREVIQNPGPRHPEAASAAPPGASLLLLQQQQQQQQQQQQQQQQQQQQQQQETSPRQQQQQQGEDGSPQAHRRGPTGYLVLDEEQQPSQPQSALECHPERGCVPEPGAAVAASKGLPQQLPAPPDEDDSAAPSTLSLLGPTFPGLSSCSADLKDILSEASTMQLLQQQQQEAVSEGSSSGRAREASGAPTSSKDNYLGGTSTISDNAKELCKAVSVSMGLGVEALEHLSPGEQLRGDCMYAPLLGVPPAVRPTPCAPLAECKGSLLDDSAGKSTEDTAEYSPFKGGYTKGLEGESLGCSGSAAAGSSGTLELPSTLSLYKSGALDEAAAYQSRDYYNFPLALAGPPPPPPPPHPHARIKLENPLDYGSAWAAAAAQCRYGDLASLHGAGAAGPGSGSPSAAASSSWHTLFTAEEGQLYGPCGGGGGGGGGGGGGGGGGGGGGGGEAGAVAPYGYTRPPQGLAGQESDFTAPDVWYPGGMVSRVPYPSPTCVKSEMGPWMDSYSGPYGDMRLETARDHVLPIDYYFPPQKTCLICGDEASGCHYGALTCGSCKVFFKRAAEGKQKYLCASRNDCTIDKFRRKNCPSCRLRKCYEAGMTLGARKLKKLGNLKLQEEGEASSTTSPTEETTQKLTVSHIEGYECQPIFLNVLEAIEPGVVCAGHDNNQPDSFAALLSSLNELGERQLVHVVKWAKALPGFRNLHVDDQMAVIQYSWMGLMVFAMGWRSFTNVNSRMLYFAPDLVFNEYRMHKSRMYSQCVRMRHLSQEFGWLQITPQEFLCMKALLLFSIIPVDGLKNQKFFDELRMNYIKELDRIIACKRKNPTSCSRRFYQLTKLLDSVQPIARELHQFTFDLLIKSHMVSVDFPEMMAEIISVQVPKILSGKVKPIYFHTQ

LNCaP [1] = test: Antiproliferative activity against human LNCAP cells assessed as reduction in cell growth treated every 2 days for 4 days by hemocytometry; format: functional, cell-based
PC-3 [2] = test: Antiproliferative activity against human PC3 cells assessed as reduction in cell growth treated every 2 days for 4 days by hemocytometry; format: functional, cell-based
DU-145 = test: Antiproliferative activity against human DU145 cells assessed as reduction in cell growth treated every 2 days for 4 days by hemocytometry; format: functional, cell-based
[3] = Antiproliferative activity against human KBVIN cells assessed as reduction in cell growth after 72 hrs by sulforhodamine B assay; format: functional, cell-based
MDA-MB-231 = test: Antiproliferative activity against human MDA-MB-231 cells assessed as reduction in cell growth after 72 hrs by sulforhodamine B assay; format: functional, cell-based; conditions: MDA-MB-231, 72 h
[4] = target: T2, Androgen receptor (Homo sapiens) (UniProt P10275); test: Antagonist activity at AR in human LNCAP cells assessed as reduction in DHT-induced cell growth at 1 to 3 uM treated for every 2 days for 4 days by hemocytometry; format: cell-based
T2 sequence (whole entry): T1 sequence (P10275 whole entry)

KB = test: Antiproliferative activity against human KB cells assessed as reduction in cell growth after 72 hrs by sulforhodamine B assay
[5] = Antiproliferative activity against human DU145/TxR/CxR cells assessed as reduction in cell growth treated every 2 days for 4 days by hemocytometry; format: functional, cell-based; conditions: DU-145
A549 [6] = test: Cell cycle arrest in human A549 cells assessed as accumulation at G1 phase at 3 times IC50 after 24 to 48 hrs by propidium iodide staining based flow cytometry; format: functional
Mus musculus = test: Toxicity in C.B-17 SCID mouse xenografted with human PC3 cells assessed as body weight loss at 30 mg/kg, ip administered every 4 days; format: organism-based; conditions: in vivo, 96 h
How it was run: (§1)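 Male C.B-17 scid mice (purchased at 7 weeks) given 2.0×10⁶ PC-3 cells in 50% matrigel subcutaneously on dorsal side at 8 weeks; at ~50 mm³ tumor, randomized into groups of 5, dosing from second day at 30 mg/kg i.p. every 4 days; tumor volume and body weight followed; mean ± SD.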

Homo sapiens [7] = species on record: Homo sapiens; test: Induction of microtubule depolymerization in human PC3 cells at 2 times IC50 after 24 hrs by […] microscopic analysis; format: cell-based
PC-3 [8] = test: Antitumor activity against human PC3 cells xenografted in C.B-17 SCID mouse assessed as tumor growth inhibition at 30 mg/kg, ip administered every 4 days measured during compound dosing; format: functional, organism-based; how it was run: as §1
[9] = target: T2, Androgen receptor (Homo sapiens); test: Antagonist activity at AR (unknown origin) expressed in human PC3 cells assessed as reduction in DHT-induced transcriptional activation at 3 to 10 uM after 24 hrs by luciferase reporter gene assay; format: cell-based
How it was run: (§2)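 PC-3 cells (AR-negative) co-transfected with wild-type or AR-V7 expression vector plus PSA promoter-luciferase reporter (pGL3PSAp-5.8, 0.5 ug/well); seeded 50,000/well, transfected after 24 h, treated with compounds ± 1 nM DHT for 24 h from 24 h post-transfection; lysed cells read for luciferase activity by luminometer.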

A549 [10] = test: Cell cycle arrest in human A549 cells assessed as accumulation at Sub-G1 phase at 3 times IC50 after 24 to 48 hrs by propidium iodide staining based flow cytometry; format: functional
[11] = Antiproliferative activity against human PC3-TxR cells assessed as reduction in cell growth treated every 2 days for 4 days by hemocytometry; format: functional, cell-based
[12] = Antiproliferative activity against human PC3/TxR/CxR cells assessed as reduction in cell growth treated every 2 days for 4 days by hemocytometry; format: functional, cell-based
Homo sapiens [13] = species on record: Homo sapiens; test: Antiproliferative activity against human LNCaP-SF cells assessed as reduction in cell growth at 10 uM treated every 2 days for 4 days by hemocytometry; format: functional, cell-based
How it was run: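 LNCaP-SF castration-resistant subline cultured 4 days with compound at stated concentrations, with or without 0.1 nM DHT; growth assessed by cell counting.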

A549 [14] = test: Antiproliferative activity against human A549 cells assessed as reduction in cell growth after 72 hrs by sulforhodamine B assay; conditions: A549, 72 h
LNCaP [15] = test: Antiproliferative activity against human LNCAP cells assessed as reduction in cell growth at 10 uM treated every 2 days for 4 days by hemocytometry; format: functional, cell-based
MCF7 = test: Antiproliferative activity against human MCF7 cells assessed as reduction in cell growth after 72 hrs by sulforhodamine B assay; conditions: MCF7, 72 h
PC-3 [16] = test: Cell cycle arrest in human PC3 cells assessed as accumulation at Sub-G1 phase at 2 times IC50 after 24 to 48 hrs by propidium iodide staining based flow cytometry; format: functional
[17] = Antiproliferative activity against human DU145-TxR cells assessed as reduction in cell growth treated every 2 days for 4 days by hemocytometry; format: functional, cell-based
[18] = test system: Androgen receptor (Homo sapiens), P10275 [UNDEFINED MUTATION]; test: Antagonist activity at AR V7 mutant (unknown origin) expressed in human PC3 cells assessed as reduction in DHT-induced transcriptional activation after 24 hrs by luciferase reporter gene assay; format: cell-based; how it was run: as §2

Structure (SMILES): COc1ccccc1/C=C/C(=O)c1cc(F)ccc1O
- IC50 (Androgen receptor): 5.01 µM

Structure (SMILES): COc1cc(/C=C/C(=O)c2cc(Cl)ccc2O)ccc1O
- IC50 (Androgen receptor): 5.95 µM

Structure (SMILES): COCOc1ccccc1/C=C/C(=O)c1cc(F)ccc1O
- IC50 (Androgen receptor): > 10 µM

Structure (SMILES): O=C(/C=C/c1ccc2c(c1)OCO2)c1cc(Cl)ccc1O
- IC50 (Androgen receptor): 4.36 µM

Structure (SMILES): CC(=O)O[C@H]1C(=O)[C@@]2(C)[C@H]([C@H](OC(=O)c3ccccc3)[C@]3(O)C[C@H](OC(=O)[C@H](O)[C@@H](NC(=O)c4ccccc4)c4ccccc4)C(C)=C1C3(C)C)[C@]1(OC(C)=O)CO[C@@H]1C[C@@H]2O [PACLITAXEL]
- IC50 [3]: 1.73 µM
- IC50 (MDA-MB-231): 0.0096 µM

Structure (SMILES): O=C(/C=C/c1ccccc1O)c1cc(Cl)ccc1O
- IC50 (Androgen receptor): < 1 µM
- Activity [4]: Active
- IC50 (LNCaP [1]): 3.52 µM
- IC50 (KB): 5 µM
- IC50 [5]: 5.32 µM
- Activity (A549 [6]): Active
- Activity (Mus musculus): Non-Toxic
- Activity (Homo sapiens [7]): Active
- TGI (PC-3 [8]): Active
- inhibition [9]: Active
- Activity (A549 [10]): inactive
- IC50 [11]: < 3 µM
- IC50 [3]: 4.9 µM
- IC50 [12]: 4.07 µM
- Activity (Homo sapiens [13]): Active
- IC50 (A549 [14]): 9.1 µM
- Activity (LNCaP [15]): Active
- IC50 (MDA-MB-231): 5.1 µM
- IC50 (MCF7): 4.9 µM
- Activity (PC-3 [16]): Active
- IC50 (PC-3 [2]): 1.52 µM
- IC50 [17]: 7.43 µM
- IC50 (DU-145): 4.5 µM
- inhibition [18]: Dose-dependent effect

Structure (SMILES): O=C(/C=C/c1ccccc1O)c1cc(F)ccc1O
- IC50 (Androgen receptor): 1.42 µM

Structure (SMILES): COc1ccccc1/C=C/C(=O)c1ccccc1O
- IC50 (Androgen receptor): 3.5 µM

Structure (SMILES): COc1ccc(/C=C/C(=O)c2cc(Cl)ccc2O)cc1OC
- IC50 (Androgen receptor): 5.25 µM

The next lines start with the values.

- IC50 (Androgen receptor): < 1 µM
- IC50 (LNCaP [1]): 4.2 µM
- IC50 (PC-3 [2]): 4.16 µM
- IC50 (DU-145): 5.03 µM
Structure (SMILES): CC(C)Oc1ccccc1/C=C/C(=O)c1cc(Br)ccc1O

- IC50 (Androgen receptor): > 10 µM
Structure (SMILES): COc1ccc2c(c1)OC(c1ccccc1O)CC2=O (centres undefined)

- IC50 (Androgen receptor): 3.96 µM
Structure (SMILES): CCCOc1ccccc1/C=C/C(=O)c1cc(Br)ccc1O

- IC50 (Androgen receptor): > 10 µM
Structure (SMILES): O=C1CC(c2ccccc2O)Oc2cc(O)cc(O)c21 (centres undefined)

- IC50 (Androgen receptor): 1.68 µM
Structure (SMILES): O=C1CC(c2ccccc2O)Oc2ccc(Cl)cc21 (centres undefined)

- IC50 (Androgen receptor): 1.77 µM
Structure (SMILES): O=C1CC(c2ccccc2O)Oc2ccc(Br)cc21 (centres undefined)

- IC50 (Androgen receptor): 8.69 µM
Structure (SMILES): O=C(/C=C/c1ccccc1O)c1cc(Br)ccc1O

- IC50 (Androgen receptor): 3.57 µM
Structure (SMILES): O=C1CC(c2ccccc2O)Oc2c(Br)cc(Br)cc21 (centres undefined)
